From ChEMBL document CHEMBL1156191, “Characterization of the pharmacophore properties of novel selective estrogen receptor downregulators (SERDs)” (J Med Chem, 2010) come the findings set out here.

Experiment [1] relates to MCF7. In words: Down regulation of ERalpha expression in human MCF7 cell matrix fraction at 1 uM after 16 hrs by Western blotting. The class given is functional, cell-based. The method, boiled down: (§1)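 MCF-7 cells steroid-depleted five days in phenol red-free medium with 5% charcoal-dextran-treated calf serum, grown to ~80% confluency, then given 1 μM compound or 0.1% EtOH vehicle for 16 h. Cytoplasmic, nuclear, matrix and insoluble fractions or whole-cell lysate prepared. Western blot with anti-ERα (F10) and infrared detection; Sp1 serves as loading reference.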
For orientation: A western blot detects proteins with antibodies after separation by electrophoresis.

Experiment [2] has as its target T1, Estrogen receptor (Homo sapiens) (UniProt P03372).
T1 sequence (whole entry): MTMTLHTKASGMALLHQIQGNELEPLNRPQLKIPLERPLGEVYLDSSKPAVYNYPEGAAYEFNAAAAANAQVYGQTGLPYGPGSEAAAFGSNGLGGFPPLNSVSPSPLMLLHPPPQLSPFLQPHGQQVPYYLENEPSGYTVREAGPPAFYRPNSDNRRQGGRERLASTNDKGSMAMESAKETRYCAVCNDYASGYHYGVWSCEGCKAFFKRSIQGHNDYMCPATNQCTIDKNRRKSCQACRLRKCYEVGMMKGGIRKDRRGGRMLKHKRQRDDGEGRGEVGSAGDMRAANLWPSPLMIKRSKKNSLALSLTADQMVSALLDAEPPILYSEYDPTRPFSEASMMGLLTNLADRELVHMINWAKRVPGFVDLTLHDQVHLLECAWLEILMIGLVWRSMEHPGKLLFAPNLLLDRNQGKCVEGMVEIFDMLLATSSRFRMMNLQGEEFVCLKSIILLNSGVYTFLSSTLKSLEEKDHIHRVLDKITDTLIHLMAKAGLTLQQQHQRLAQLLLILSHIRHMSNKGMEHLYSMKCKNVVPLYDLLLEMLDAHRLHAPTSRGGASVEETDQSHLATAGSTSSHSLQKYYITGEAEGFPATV
In words: Effect on ERalpha-mediated transcriptional activity in human MCF7 cells assessed as reduction of estradiol-induced activation of pS2 mRNA expression at 1 uM treated 16 hrs before estradiol challenge measured after 4 hrs by RT-PCR analysis. The class given is cell-based. In a few lines: (§2)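 MCF-7 cells steroid-depleted seven days in phenol red-free medium with 5% charcoal-dextran calf serum, grown to ~80% confluency, then given 1 μM compound 16 h followed by 0.1% ethanol vehicle or 1 nM estradiol for 4 h. Total RNA reverse transcribed and target mRNA quantified by real-time PCR. Repeated-measures one-way ANOVA with Tukey test.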

Experiment [3] deals with MCF7. In words: Down regulation of ERalpha expression in human MCF7 cell nuclear fraction at 1 uM after 16 hrs by Western blotting. It counts as functional, cell-based. In a few lines:
as §1

The test system of experiment [4] is MCF7. Briefly: Down regulation of ERalpha expression in human MCF7 cell cytoplasmic fraction at 1 uM after 16 hrs by Western blotting. The class given is functional, cell-based. In a few lines: as §1
The subject of experiment [5] is MCF7. Briefly: Down regulation of ERalpha expression in human MCF7 cell cytoplasmic fraction at 1 uM treated 16 hrs before estradiol challenge measured after 4 hrs by Western blotting in presence of 1 nM estradiol. It counts as functional, cell-based. In a few lines: (§3)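 Steroid-depleted MCF-7 cells (5 d, 5% charcoal-dextran calf serum, phenol red-free medium) exposed 16 h to 1 μM compound, then 1 nM estradiol added for 4 h before fractionation into cytoplasmic, nuclear, matrix, insoluble or whole-cell extracts. ERα detected by Western blot with F10 antibody; Sp1 used as loading reference.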

In experiment [6] the test system is MCF7. Briefly: Down regulation of ERalpha expression in human MCF7 cell insoluble fraction at 1 uM after 16 hrs by Western blotting. It counts as functional, cell-based. In a few lines: as §1
The target in experiment [7] is T1, Estrogen receptor (Homo sapiens). In words: Effect on ERalpha-mediated transcriptional activity in human MCF7 cells assessed as reduction of estradiol-induced activation of carbonic anhydrase 12 mRNA expression at 1 uM treated 16 hrs before estradiol challenge measured after 4 hrs by RT-PCR analysis. It counts as cell-based. In a few lines:
as §2

Experiment [8] has as its system MCF7. In words: Down regulation of ERalpha expression in human MCF7 cell whole cell extract at 1 uM treated 16 hrs before estradiol challenge measured after 4 hrs by Western blotting in presence of 1 nM estradiol. The class given is functional, cell-based. In a few lines: as §3
In experiment [9] the test system is MCF7. In words: Down regulation of ERalpha expression in human MCF7 cell insoluble fraction at 1 uM treated 16 hrs before estradiol challenge measured after 4 hrs by Western blotting in presence of 1 nM estradiol. The class given is functional, cell-based. The method, boiled down: as §3
Experiment [10] has as its system MCF7. Briefly: Down regulation of ERalpha expression in human MCF7 cell nuclear fraction at 1 uM treated 16 hrs before estradiol challenge measured after 4 hrs by Western blotting in presence of 1 nM estradiol. The class given is functional, cell-based. The method, boiled down:
as §3

Experiment [11] deals with MCF7. Briefly: Down regulation of ERalpha expression in human MCF7 cell whole cell extract at 1 uM after 16 hrs by Western blotting. The class given is functional, cell-based. The method, boiled down: as §1
For experiment [12], the target named is T1, Estrogen receptor (Homo sapiens). In words: Effect on ERalpha-mediated transcriptional activity in human MCF7 cells assessed as reduction of estradiol-induced activation of progesterone receptor mRNA expression at 1 uM treated 16 hrs before estradiol challenge measured after 4 hrs by RT-PCR analysis. It counts as cell-based. The method, boiled down: as §2

Experiment [13] has as its system MCF7. In words: Down regulation of ERalpha expression in human MCF7 cell matrix fraction at 1 uM treated 16 hrs before estradiol challenge measured after 4 hrs by Western blotting in presence of 1 nM estradiol. The class given is functional, cell-based. In a few lines: as §3
The target in experiment [14] is Estrogen receptor beta (Homo sapiens) (UniProt Q92731). In words: Displacement of [3H]estradiol from full-length human estrogen receptor beta assessed as relative binding affinity by radiometric assay relative to estradiol. (Loss of bound radioactivity is the signal in a displacement assay; it reports binding, not function.)
The species named for a further experiment is Homo sapiens. In words: Ratio of relative binding affinity for human ERbeta to relative binding affinity for human ERalpha.
For experiment [15], the target named is T1, Estrogen receptor (Homo sapiens). In words: Displacement of [3H]estradiol from full-length human estrogen receptor alpha assessed as relative binding affinity by radiometric assay relative to estradiol.

Activity calls are given as the source filed them. The rule behind the calls is not given here.

Estrogen receptor beta (Homo sapiens), sequence (Q92731 whole entry): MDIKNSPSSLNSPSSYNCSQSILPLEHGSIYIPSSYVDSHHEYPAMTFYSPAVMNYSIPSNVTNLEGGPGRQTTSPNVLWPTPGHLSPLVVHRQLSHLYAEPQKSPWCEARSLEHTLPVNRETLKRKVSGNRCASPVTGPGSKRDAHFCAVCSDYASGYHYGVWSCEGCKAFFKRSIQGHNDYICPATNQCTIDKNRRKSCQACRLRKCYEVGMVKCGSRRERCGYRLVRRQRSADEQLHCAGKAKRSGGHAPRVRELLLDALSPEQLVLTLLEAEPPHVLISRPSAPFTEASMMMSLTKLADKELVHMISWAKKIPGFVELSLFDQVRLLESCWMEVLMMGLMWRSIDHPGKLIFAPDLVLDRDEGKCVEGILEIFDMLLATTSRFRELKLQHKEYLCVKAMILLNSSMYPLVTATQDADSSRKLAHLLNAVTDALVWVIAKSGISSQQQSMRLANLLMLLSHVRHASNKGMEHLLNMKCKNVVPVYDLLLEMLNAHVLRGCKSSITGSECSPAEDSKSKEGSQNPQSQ

For the compound `CCC(=C(c1ccc(O)cc1)c1ccc(/C=C/C(=O)O)cc1)c1ccccc1`, the result with MCF7 [1], with MCF7 [3], in the experiment with MCF7 [6] and with MCF7 [11] was inactive. Moreover, the outcome (in experiment [2]; with MCF7 [4]; with MCF7 [5]; in [7]; in the experiment with MCF7 [8]; in the experiment on MCF7 [9]) was Active. Besides, the result (with MCF7 [10]; in [12]; with MCF7 [13]) was Active.
For `O=C(O)C/C=C/c1ccc(C(=C2C3CCCC2CCC3)c2ccc(O)cc2)cc1`, the results for the relative binding affinity (RBA) in experiment [14] and in [15] were 23.1 and 9, respectively. For the same compound, the Ratio in the experiment filed under Homo sapiens was 2.6.
Take `O=C(O)CCCC/C=C/c1ccc(C(=C2C3CCCC2CCC3)c2ccc(O)cc2)cc1`: the figures for the relative binding affinity (RBA) in experiment [14] and in [15] were 81.1 and 87.4, respectively. In addition, the result in the experiment with MCF7 [1], in the experiment on MCF7 [3], in the experiment on MCF7 [4], in the experiment with MCF7 [6] and in the experiment with MCF7 [11] was inactive. In the experiment filed under Homo sapiens, the Ratio came to 0.93.
On to `C[C@]12CC[C@@H]3c4ccc(O)cc4C[C@@H](CCCCCCCCC[S+]([O-])CCCC(F)(F)C(F)(F)F)[C@H]3[C@@H]1CC[C@@H]2O` (stereo partly drawn), for which the result in the experiment on MCF7 [1], in the experiment with MCF7 [3], in the experiment with MCF7 [4], in the experiment with MCF7 [6] and in the experiment on MCF7 [11] was Active.
With `O=C(O)/C=C/c1ccc(C(=C2C3CCCC2CCC3)c2ccc(O)cc2)cc1`, the result in the experiment with MCF7 [1], in the experiment on MCF7 [3], in the experiment on MCF7 [6] and in the experiment on MCF7 [11] was inactive. Moreover, the outcome (in experiment [2]; with MCF7 [4]; in the experiment on MCF7 [5]; in experiment [7]; with MCF7 [8]; in the experiment with MCF7 [9]) was Active. The result (with MCF7 [10]; in experiment [12]; in the experiment with MCF7 [13]) was Active.
In the case of `O=C(O)CCC/C=C/c1ccc(C(=C2C3CCCC2CCC3)c2ccc(O)cc2)cc1`, the relative binding affinity (RBA) came to 62.8 in experiment [14] and 38.5 in experiment [15]. Moreover, the Ratio in the experiment filed under Homo sapiens turned out to be 1.6.
For `Oc1ccc(C(=C2CCCCC2)c2ccc(O)cc2)cc1`, the values for the relative binding affinity (RBA) in experiment [14] and in experiment [15] were 334 and 68, respectively.
As to `COP(=O)(O)/C=C/c1ccc(C(=C2C3CCCC2CCC3)c2ccc(O)cc2)cc1`, the results for the relative binding affinity (RBA) in [14] and in experiment [15] were 7.7 and 7.5, respectively. Further, in the experiment filed under Homo sapiens, the Ratio turned out to be 1.
Turning to `O=C(O)/C=C/c1ccc(C(=C2CCCCC2)c2ccc(O)cc2)cc1`, the result in the experiment on MCF7 [1], with MCF7 [3], in the experiment with MCF7 [4], with MCF7 [6] and with MCF7 [11] was inactive. Further, the result in the experiment with MCF7 [5], in the experiment on MCF7 [8], with MCF7 [9], in the experiment with MCF7 [10] and in the experiment on MCF7 [13] was Active.
For the compound `O=C(O)CCCCCCCCCCOc1ccc(C(=C2C3CCCC2CCC3)c2ccc(O)cc2)cc1`, the outcome with MCF7 [1], in the experiment on MCF7 [3], with MCF7 [4], in the experiment with MCF7 [6] and in the experiment on MCF7 [11] was inactive.
For the compound `O=C(O)CC/C=C/c1ccc(C(=C2C3CCCC2CCC3)c2ccc(O)cc2)cc1`, the relative binding affinity (RBA) was 24.6 in experiment [14] and 13.1 in experiment [15]. In addition, the Ratio in the experiment filed under Homo sapiens stood at 1.9.
